Assay results taken from ChEMBL document CHEMBL3351306, “Physicochemical property-driven optimization of diarylaniline compounds as potent HIV-1 non-nucleoside reverse transcriptase inhibitors” (Bioorg Med Chem Lett, 2014).
Converted amounts (≈) assume the structure as drawn.

Tests used:
[1] = tested on: Human immunodeficiency virus 1; test: Antiviral activity against wild type HIV1 3B infected in human MT2 cells assessed as inhibition of viral replication; assay type: functional, organism-based; details: Human immunodeficiency virus 1, 3B
MT2 = test: Cytotoxicity against human MT2 cells assessed as cell viability; assay type: cell-based
Outline: (§1)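 Run in MT-2 cells, at least in triplicate, reported as mean ± SD; the paired antiviral measurement used wild-type HIV-1 IIIB replication in MT-2 cells.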

[2] = Selectivity index, ratio of CC50 for human MT2 cells to EC50 for wild type HIV1 3B; assay type: toxicity, cell-based; details: read-out: Selectivity Index; outline: as §1
[3] = tested on: Human immunodeficiency virus 1; test: Fold resistance, ratio of EC50 for HIV1 A17 expressing K103N/Y181C mutant infected in human MT2 cells to EC50 for wild-type HIV1 3B infected in human MT2 cells; assay type: functional
[4] = Aqueous solubility of the compound at pH 2 by HPLC analysis; assay type: physicochemical; details: buffer
Outline: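 Solubility in aqueous buffer at pH 2.0, chosen to mimic stomach conditions; dissolved compound quantified by HPLC.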

[5] = Aqueous solubility of the compound at pH 7.4 by HPLC analysis; assay type: physicochemical; details: buffer
Outline: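 Solubility in aqueous buffer at pH 7.4, chosen to mimic plasma conditions; dissolved compound quantified by HPLC.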

[6] = Lipophilicity, log P of the compound by HPLC analysis; assay type: physicochemical
Outline: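 Log P determined experimentally by HPLC at pH 7.4.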

[7] = tested on: Human immunodeficiency virus 1; test: Antiviral activity against drug-resistant HIV1 A17 expressing K103N/Y181C mutant infected in human MT2 cells assessed as inhibition of viral replication; details: Human immunodeficiency virus 1, A17, MT2

SMILES | EC50 [1] | CC50 (MT2) | selectivity ratio [2] | Ratio EC50 [3] | solubility [4] | solubility [5] | logP [6] | EC50 [7] | logP ([6]; read-out: logP)
Cc1cc(C#N)cc(C)c1Oc1cc(Nc2ccc(C#N)cc2)c(N)cc1CNC1CC1 | 10.6 nM | 12100 nM | 1140 | 12.3 | 286 µg/mL (≈ 675 µM) | 13 µg/mL (≈ 30.7 µM) | 3.84 | 130 nM | 
Cc1cc(C#N)cc(C)c1Oc1cc(Nc2ccc(C#N)cc2)c(N)cc1CN1CCN(C)CC1 | 170 nM | 96900 nM | 570 | >11.8 |  |  |  | > 2000 nM | 
Cc1cc(C#N)cc(C)c1Oc1cc(Nc2ccc(C#N)cc2)c(N)cc1COC(C)C | 14 nM | 89400 nM | 6390 | 22.5 |  |  |  | 315 nM | 
CC(=O)OCc1cc(N)c(Nc2ccc(C#N)cc2)cc1Oc1c(C)cc(/C=C/C#N)cc1C | 0.82 nM | 96300 nM | 117000 | 44.5 | 1.87 µg/mL (≈ 4.13 µM) | 0.49 µg/mL (≈ 1.08 µM) | 4.48 | 36.5 nM | 
Cc1cc(C#N)cc(C)c1Oc1cc(Nc2ccc(C#N)cc2)c(N)cc1CNCCCO | 6.1 nM | 15100 nM | 2480 | >328 | 290 µg/mL (≈ 657 µM) | 236 µg/mL (≈ 534 µM) | 1.81 | > 2000 nM | 
CNCc1cc(N)c(Nc2ccc(C#N)cc2)cc1Oc1c(C)cc(C#N)cc1C | 9.94 nM | 12700 nM | 1280 | 11.6 | 263 µg/mL (≈ 662 µM) | 159 µg/mL (≈ 400 µM) | 1.86 | 115 nM | 
COCc1cc(N)c(Nc2ccc(C#N)cc2)cc1Oc1c(C)cc(/C=C/C#N)cc1C | 5.74 nM | 50300 nM | 8760 | 2.6 | 1.7 µg/mL (≈ 4 µM) | 0.11 µg/mL (≈ 0.259 µM) | 4.13 | 14.7 nM | 
COCc1cc(N)c(Nc2ccc(C#N)cc2)cc1Oc1c(C)cc(CCC#N)cc1C | 3.25 nM |  | > 61500 | 0.91 | 1.82 µg/mL (≈ 4.27 µM) | 0.66 µg/mL (≈ 1.55 µM) | 3.25 | 2.95 nM | 
CC(=O)OCc1cc(N)c(Nc2ccc(C#N)cc2)cc1Oc1c(C)cc(CCC#N)cc1C | 0.96 nM | 44800 nM | 46700 | 5.1 | 2.63 µg/mL (≈ 5.79 µM) | 1.86 µg/mL (≈ 4.09 µM) | 2.84 | 4.92 nM | 
Cc1cc(C#N)cc(C)c1Oc1cc(Nc2ccc(C#N)cc2)c(N)cc1CO | 1.07 nM | 122000 nM | 114000 | 30.9 | 9.12 µg/mL (≈ 23.7 µM) | 0.86 µg/mL (≈ 2.24 µM) | 3.57 | 33.1 nM | 
CC(=O)OCc1cc(N)c(Nc2ccc(C#N)cc2)cc1Oc1c(C)cc(C#N)cc1C | 1.06 nM | 113000 nM | 107000 | 353 | 16.7 µg/mL (≈ 39.2 µM) | 0.2 µg/mL (≈ 0.469 µM) | 4.4 | 374 nM | 
COCc1cc(N)c(Nc2ccc(C#N)cc2)cc1Oc1c(C)cc(C#N)cc1C | 3.54 nM | 146000 nM | 41200 | 84.2 | 3.75 µg/mL (≈ 9.41 µM) | 0.07 µg/mL (≈ 0.176 µM) | 3.84 | 298 nM | 
Cc1cc(/C=C/C#N)cc(C)c1Nc1ccnc(Nc2ccc(C#N)cc2)n1 [RILPIVIRINE] |  | 90700 nM |  |  |  |  |  |  | > 5
